24 sequences from the EternaBench riboswitch data can be followed below.

The subject of the series is MS2 coat protein. In words: apparent Kd, MS2 coat protein; higher = weaker binding; RNA-MaP array. An outline of the steps:
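Designed RNAs were transcribed on an Illumina sequencing chip from sequenced DNA templates. They were incubated at room temperature with fluorescently labeled MS2 coat protein at 1.5 nM to 3 μM, for 0.8–1.5 h at the lowest to 10–20 min at the highest concentrations, in Tris-HCl pH 7.5 buffer with KCl, MgCl2, BSA, DTT, tRNA and Tween20, with or without input ligand. Apparent Kd is the median of per-cluster binding-curve fits. Designs measured on fewer than 10 clusters were excluded.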

[1] abbreviates: designed as: ON switch for flavin mononucleotide, no ligand.
The mark [2] stands for this setting: ligand present: flavin mononucleotide, designed as: ON switch for flavin mononucleotide.
Setting [3] is: designed as: ON switch for tryptophan, no ligand.
The mark [4] stands for this setting: ligand present: tryptophan, designed as: ON switch for tryptophan.
Setting [5] is: designed as: OFF switch for flavin mononucleotide, no ligand.
Where [6] appears, read: ligand present: flavin mononucleotide, designed as: OFF switch for flavin mononucleotide.

In the case of “UAGACGCACAAACAUGAGGAUCACCCAUGUGUACAGACGCUGCAGGAUAUCCUCUGAAGUUAGUAGGAGAAGGGCAAACAACCU”, the apparent Kd (usually the concentration giving half-maximal binding under the conditions of the assay) worked out at 44.5 nM under setting [1] and 27.3 nM under setting [2].
For “CCGCUCGGGACAUGAGGAUCACCCAUGUUACCUUGCCGUGAGAGAAGGGACACGGCCAGCUCAUGUCAGGAUAUCUCAGCGUAU”, the “apparent Kd” value was found to be 48.3 nM under setting [1] and 12.4 nM under setting [2].
As for “ACGAAACAAGCGGCCGCCACUUCGUGGUGCUAAGGCUUGAUACUACAUGAGGAUCACCCAUGUCGAAGGACCGGGCUUGCGACUG”, the “apparent Kd” value worked out at 53.9 nM under setting [3] and 51.9 nM under setting [4].
Take “AUCUUUGUAGGAUAUCCUGAGGCAAACAUGAGGAUCACCCAUGUCCCAAGAAUGACUAAAGGAGAAGGACACUCGG”: the “apparent Kd” value runs as follows: under setting [5], 20.6 nM; under setting [6], 20.7 nM.
Take “AAUAUGUAAGGAUAUACUGAAAUAAUAAUAAUAAUAAAUGAGUAGAAGGAACAUGAGGAUCACCCAUGUGAAAC”: the “apparent Kd” value is, setting by setting: under setting [5], 8.71 nM; under setting [6], 8.07 nM.
Take “UCCAUGUUAGGAUAUCGGCCACCUUCGACAAAAGUGUACUGCGAGAAGGAACAUGAGGAUCACCCAUGUCUGGG”: the “apparent Kd” value reads like this: under setting [5], 416 nM; under setting [6], 104 nM.
For “CAGUCUCUAGCGGCCGCCACUGUUCUGCUGGUGCUGCUGAACGAACAUGAGGAUCACCCAUGUCUCAGGACCGGGCUUCAGACUC”, the “apparent Kd” value was determined as 26.1 nM under setting [3] and 26.9 nM under setting [4].
As to “AUGUAGCCGUCGACUGUACCUUAUGCCGAUACCAGCUACCCGUGAAGCCCUUGGCAGCGGGAAACAUGAGGAUCACCCAUGUCAG”, the “apparent Kd” value is, setting by setting: (designed as: OFF switch for theophylline, no ligand) 23.9 nM; (ligand present: theophylline, designed as: OFF switch for theophylline) 41.3 nM.
For “UUUAGUCAAUCGGCCGCCACUGACAUGAGGAUCACCCAUGUAGGUAAGGAUCAACCUCGAAAGUACAGGACCGGGAUUCGCCUCU”, the “apparent Kd” value is, setting by setting: (designed as: OFF switch for tryptophan, no ligand) 53.3 nM; (ligand present: tryptophan, designed as: OFF switch for tryptophan) 84 nM.
As to “CCUAGACAAGAGAAGGUUGAGAAGAAACUUUGCAAAGGAUAUCUAAACAUGAGGAUCACCCAUGUCGAUAUAUGGGUAGGCGAA”, the “apparent Kd” value under setting [5] turned out to be 102 nM and the “apparent Kd” value under setting [6] was 91.4 nM.
Take “UCGAGUAAGGAGAAGGACUAAUGGACUCACAAAGUAGGAUAUCCUGAACAUGAGGAUCACCCAUGUUGAUGUAACAUGUACUGG”: the “apparent Kd” value was 118 nM under setting [1] and 80.1 nM under setting [2].
“UGCGGACAUGAGGAUCACCCAUGUGCGGAUACCAGCAGCCGGCUCUGCCCUUGGCAGCCGCUACCCUUGCACGUUUAACGAUCCA”: the “apparent Kd” value is, setting by setting: (designed as: ON switch for theophylline, no ligand) 37.8 nM; (ligand present: theophylline, designed as: ON switch for theophylline) 36.7 nM.
In the case of “GUGGGCCGGGUAGGAUAUCGACAUGAGGAUCACCCAUGUGUGAGUUGAUGAACUCACGGAUAGCCCGAGAAGGACCUCAGGGCU”, the “apparent Kd” value is 17.9 nM under setting [1] and 16.2 nM under setting [2].
In the case of “UUAUAGGAAGGAUAUACAUGAGGAUCACCCAUGUUCAAACCAACGCACUAUCAUAAAUGUAGAAGGACCAACCC”, the “apparent Kd” value is, setting by setting: under setting [5], 11.9 nM; under setting [6], 10.1 nM.
Consider “AAAGAAAGAGUGAGGAUAUGAUAUAAACAAAAGUAACAGAAGGCACAUGAGGAUCACCCAUGUGACUAUAGAAU”, for which the “apparent Kd” value under setting [5] was 6.08 nM and the “apparent Kd” value under setting [6] was determined as 5.62 nM.
In the case of “AUGGGUACCACAGGAUAUUAGUAACACAUGAGGAUCACCCAUGUUUUACCGCUUGAAGCUUAGACUAAGAAGGGUGGCUUAGAA”, the “apparent Kd” value stood at 55.1 nM under setting [1] and 23.9 nM under setting [2].
“ACGUUCCUGAGAGGAUAUUCCAACAUGAGGAUCACCCAUGUAGAUGGUCGAUGCUUCCAUUCAGCGAAGAAGGCUCUAAAGGGC”: the “apparent Kd” value under setting [5] turned out to be 22.3 nM and the “apparent Kd” value under setting [6] is 15.7 nM.
On to “ACACAAACAGAAGGAUAUUUCACCAACAAGUCGAAAGAAGGUCUAGUACAUGAGGAUCACCCAUGUCUCAGUACAUCGCCGGUU”, for which the “apparent Kd” value runs as follows: under setting [5], 33.7 nM; under setting [6], 30.9 nM.
As for “UAGGAACAUGAGGAUCACCCAUGUUAGGAUAUCGAGGUAUGGAUUAUCAUGCUGUAAGCGAGAAGGAACGUGUG”, the “apparent Kd” value reads like this: under setting [5], 30.8 nM; under setting [6], 29.6 nM.
With “UGUAUAGCGGCAGGAUAUGAGAGUGUAGGUGCUUCAGAAGGGCCAUGUGACGCUUUAAAUGGGACACAUGAGGAUCACCCAUGU”, the “apparent Kd” value amounted to 18 nM under setting [5] and 13.5 nM under setting [6].
For “UAUUUAUCUAUUGUGACAAACAUGAGGAUCACCCAUGUAUACAGAAGGCAUUACCGAAUCUCGGAUGAGGAUAUGUUAUGGAGU”, the “apparent Kd” value by setting is: under setting [5], 14 nM; under setting [6], 33.9 nM.
For “CGAAGAAAACGGAAAUCAAUAACAUGAGGAUCACCCAUGUCUCAGGAUAUAAGAGAAGGAUGUAGUUAGAAGGGAGAGUUAUGU”, the “apparent Kd” value reads like this: under setting [1], 54.7 nM; under setting [2], 42.4 nM.
As to “GUGAGACAUGAGGAUCACCCAUGUAAGGAUAUUGCCUCGACCAUAUAAACAUAUCGGACAAGAAGGUACAGGAG”, the “apparent Kd” value under setting [5] was determined as 37.8 nM and the “apparent Kd” value under setting [6] turned out to be 29.1 nM.
Take “UAAGAUUCUGUAGGAUAUCAAAUACAUGAGGAUCACCCAUGUAACCUGAUUUCUGAUCCUCAGUGUGAGAAGGACAAUUAAGCC”: the “apparent Kd” value by setting is: under setting [5], 22.1 nM; under setting [6], 21.2 nM.
